Reference: ChEMBL document CHEMBL1128182, “Synthesis of substituted 1-norbornylamines with antiviral activity” (J Med Chem, 1995)
Values after ≈ are worked out from the molar mass of the structure shown.

Columns and labels:
Vero [1] = assay: Minimum inhibitory concentration against African swine fever virus, in vero monkey kidney cells; type: functional; details: Chlorocebus sabaeus
[2] = Ratio of MIC50 to MTC50 against HSV-2; type: functional
MDCK = assay: Minimum inhibitory concentration against influenza A virus, in MDCK cells from dog kidney; type: functional; details: Canis lupus familiaris
Procedure, shortened: (§1)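 MDCK dog kidney cells infected with influenza A. MIC50 is the lowest concentration giving a 50% drop in virus yield. MTC50 is the lowest concentration toxic to 50% of cells. Selectivity index is MTC50 divided by MIC50, in µg/mL terms. Amantadine hydrochloride served as the reference.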

[3] = Minimum toxic concentration against herpes simplex virus 2, in vero monkey kidney cells; type: ADME, cell-based; details: chlorocebus sabaeus, read-out: MTC50
[4] = […] against African Swine Fever Virus; type: functional
Vero [5] = assay: Minimum inhibitory concentration against herpes simplex virus 2, in vero monkey kidney cells; type: functional; details: Chlorocebus sabaeus
[6] = Minimum toxic concentration against influenza A virus, in MDCK cells from dog kidney; type: ADME, cell-based, Canis lupus familiaris; details: read-out: MTC50; procedure, shortened: as §1
[7] = Minimum toxic concentration against African swine fever virus, in vero monkey kidney cells; type: ADME, cell-based; details: chlorocebus sabaeus, read-out: MTC50

Structure (SMILES): CCNC12CCC(C1)C(C)(C)C2C (stereo not drawn)
- MIC50 (Vero [1]): 30 µg/mL (≈ 165 µM)
- Selectivity index [2]: 4
- MIC50 (MDCK): 0.1 µg/mL (≈ 0.552 µM)
- MCC [3]: 300 µg/mL
- Selectivity index [4]: 10
- MIC50 (Vero [5]): 75 µg/mL (≈ 414 µM)
- MCC [6]: 100 µg/mL
- MCC [7]: 300 µg/mL

Structure (SMILES): C=C1C2CCC(NCC)(C2)C1(C)C (stereo not drawn)
- MIC50 (Vero [1]): 30 µg/mL (≈ 167 µM)
- Selectivity index [2]: 4
- MIC50 (MDCK): 0.1 µg/mL (≈ 0.558 µM)
- MCC [3]: 400 µg/mL
- Selectivity index [4]: 13
- MIC50 (Vero [5]): 100 µg/mL (≈ 558 µM)
- MCC [6]: 100 µg/mL
- MCC [7]: 400 µg/mL

Structure (SMILES): Cl.NC12CC3CC(CC(C3)C1)C2 [AMANTADINE HYDROCHLORIDE]
- MIC50 (MDCK): 0.5 µg/mL
- MCC [6]: 300 µg/mL

Structure (SMILES): CCNC12CCC(C1)C(C)C2(C)C (stereo not drawn)
- MIC50 (Vero [1]): 25 µg/mL (≈ 138 µM)
- Selectivity index [2]: 12
- MIC50 (MDCK): < 10 µg/mL
- MCC [3]: 300 µg/mL
- Selectivity index [4]: 12
- MIC50 (Vero [5]): 25 µg/mL (≈ 138 µM)
- MCC [6]: 100 µg/mL
- MCC [7]: 300 µg/mL

Structure (SMILES): C=C1C2(NCC)CCC(C2)C1(C)C (stereo not drawn)
- MIC50 (Vero [1]): 100 µg/mL (≈ 558 µM)
- Selectivity index [2]: 1
- MIC50 (MDCK): 5 µg/mL (≈ 27.9 µM)
- MCC [3]: 300 µg/mL
- Selectivity index [4]: 3
- MIC50 (Vero [5]): 300 µg/mL (≈ 1670 µM)
- MCC [6]: 200 µg/mL
- MCC [7]: 300 µg/mL

Structure (SMILES): CC1C2(N)CCC(C2)C1(C)C (stereo not drawn)
- MIC50 (Vero [1]): 30 µg/mL (≈ 196 µM)
- Selectivity index [2]: 6
- MCC [3]: 300 µg/mL
- Selectivity index [4]: 10
- MIC50 (Vero [5]): 50 µg/mL (≈ 326 µM)
- MCC [7]: 300 µg/mL

Structure (SMILES): CC1C2CCC(N)(C2)C1(C)C (stereo not drawn)
- MIC50 (Vero [1]): 25 µg/mL (≈ 163 µM)
- Selectivity index [2]: 8
- MIC50 (MDCK): 5 µg/mL (≈ 32.6 µM)
- MCC [3]: 200 µg/mL
- Selectivity index [4]: 8
- MIC50 (Vero [5]): 25 µg/mL (≈ 163 µM)
- MCC [6]: 50 µg/mL
- MCC [7]: 200 µg/mL
